Measured values as given in article PMC6560181 (Cell chemical biology, 2018).

Tests used:
[1] = test system: polymyxin-susceptible strains of P. aeruginosa and K. pneumoniae; assay: MIC by broth microdilution, polymyxin-susceptible strains; assay type: cell-based
[2] = test system: polymyxin-resistant clinical isolates of P. aeruginosa, A. baumannii and K. pneumoniae; assay: MIC by broth microdilution, polymyxin-resistant clinical isolates; assay type: cell-based
[3] = test system: mcr isolates of K. pneumoniae and Escherichia coli; assay: MIC against mcr isolates; assay type: cell-based; conditions: mcr isolates (Table S4)
[4] = test system: P. aeruginosa FADDI-PA070; assay: MIC against P. aeruginosa FADDI-PA070; assay type: cell-based
[5] = test system: polymyxin-resistant P. aeruginosa strain FADDI-PA070; assay: Static time-kill study; assay type: cell-based; conditions: for log10 CFU/mL kill: 32 μg/mL, 1–4 h polymyxin B, 0.5–6 h octapeptin C4; for antimicrobial effect in time-kill: 1 or 4 μg/mL
[6] = test system: E. coli ATCC 25922 cells; assay: Membrane depolarisation diSC3-5 assay; assay type: cell-based; conditions: 30 min incubation
[7] = test system: E. coli ATCC 25922 cells; assay: Inner membrane permeabilisation, SYTOX Green flow cytometry; assay type: cell-based; conditions: 1 h at 37°C
[8] = Carboxyfluorescein leakage from lipid vesicles; conditions: vesicles containing lipid A
Summary of the method: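 CF-loaded vesicles (50 mM CF; final lipid 5 µM) were made of POPC, POPC/POPG 4:1 or POPC/lipid A 4:1 in 10 mM HEPES pH 7.4 with 150 mM NaCl. Vesicles were exposed for 20 min to lipopeptide at 128–0.06 µg/mL. Leakage was read as CF de-quenching (ex 485 nm, em 520 nm).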

[9] = design: species or system mice; conditions: mouse, in vivo, iv, 10 mg/kg
[10] = assay type: in vitro ADME; conditions: rat
[11] = Acute toxicity after subcutaneous dose in mice; assay type: in vivo; conditions: subcutaneous dose of 40 mg/kg
[12] = test system: human red blood cells; assay: Haemolysis of human red blood cells; assay type: cell-based; conditions: concentrations up to 100 μg/mL
[13] = Mouse nephrotoxicity model, kidney histopathology; assay type: in vivo, mice; conditions: 12 mg/kg sc every 2 h, accumulated dose 72 mg/kg

Substance	MIC [1]	MIC [2]	MIC [3]	MIC [4]	log10 CFU/mL kill [5]	antimicrobial effect in time-kill [5]	final log10 CFU/mL reduction ([5]; 24 h, after regrowth)	membrane depolarisation [6]	membrane disruption (SYTOX Green uptake) [7]	leakage from lipid vesicles [8]	half-life [9]	total clearance [9]	plasma protein binding [10]	acute toxic effects [11]	haemolysis [12]	kidney histopathology lesions [13]
polymyxin B	0.25 to 1 µg/mL	4 to 128 µg/mL	4 to 16 µg/mL	≥ 128 µg/mL	six	no antimicrobial effect	three	induced membrane depolarisation	disrupted both the outer and inner membranes	destabilised the membrane	3.6 h	7.3 mL/min/kg	83%	acute toxic effects		
colistin	0.25 to 1 µg/mL	4 to 128 µg/mL	4 to 16 µg/mL		poor killing activity	no antimicrobial effect		induced membrane depolarisation	disrupted both the outer and inner membranes	destabilised the membrane					no detectable haemolysis	severe Grade 1–2 lesions
